A selection: hits, their analogues and other compounds. The true share with any hit is near 3.8%.
KCNK9 block: inhibitors of human KCNK9 two-pore domain potassium channel; B-score at 10 µM; Q9NPC2; HEK293 KCNK9, FluxOR thallium flux fluorescence; stronger effect = lower value; hit rate 1.2% among 310,000;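 active = ratio B-score over 3 SD below the library mean, with starting fluorescence within 5 SD of its mean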;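 also: negative B-score means less thallium flux so channel inhibition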
KCNK3 inh: human KCNK3 channel inhibition, primary screen | B-score at 10 µM | AID 602410 | CHO-KCNK3 thallium flux, FluxOR fluorescence; stronger effect = lower value | hit rate 0.84% among 340,000 | O14649;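 active = B-score under library mean minus 4 SD, starting fluorescence ratio at most library mean plus 5 SD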;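 also: more negative B-score means stronger inhibition of thallium flux through KCNK3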
KCNQ1 pot: potentiators or activators of human KCNQ1 potassium channel | B-score at 10 µM | P51787 | hit rate 0.35% among 310,000 | AID 2648 | CHO-K1 KCNQ1, thallium flux FluxOR fluorescence; stronger effect = higher value;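 active = fluorescence ratio B-score, a plate-corrected score, at least three library SD, with initial intensity B-score within 5 SD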
Target sequence (P51787 whole entry, looked up): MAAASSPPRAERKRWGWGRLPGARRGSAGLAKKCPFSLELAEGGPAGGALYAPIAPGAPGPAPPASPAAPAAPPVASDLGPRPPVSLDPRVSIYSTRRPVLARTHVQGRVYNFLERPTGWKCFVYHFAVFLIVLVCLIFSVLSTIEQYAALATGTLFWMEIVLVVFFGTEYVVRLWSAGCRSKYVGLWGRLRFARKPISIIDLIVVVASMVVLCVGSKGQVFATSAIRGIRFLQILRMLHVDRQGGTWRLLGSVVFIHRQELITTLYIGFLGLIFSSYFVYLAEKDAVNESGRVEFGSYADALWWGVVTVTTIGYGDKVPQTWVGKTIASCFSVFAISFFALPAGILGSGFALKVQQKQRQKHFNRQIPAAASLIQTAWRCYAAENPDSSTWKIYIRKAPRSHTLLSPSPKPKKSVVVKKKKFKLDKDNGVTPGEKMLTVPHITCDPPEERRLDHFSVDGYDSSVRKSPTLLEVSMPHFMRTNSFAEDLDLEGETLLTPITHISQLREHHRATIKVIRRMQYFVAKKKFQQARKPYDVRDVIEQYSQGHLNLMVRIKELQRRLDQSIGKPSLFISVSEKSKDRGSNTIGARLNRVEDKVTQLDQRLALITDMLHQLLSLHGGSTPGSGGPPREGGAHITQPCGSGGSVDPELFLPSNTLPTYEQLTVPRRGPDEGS
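Assay system: CHO-K1 cells stably expressing KCNQ1. Medium: assay buffer for compound exposure, DMSO matched across wells. Timing: 37 °C overnight plating, 90-min dark dye load, 20-min compound pretreatment. Signal: kinetic FluxOR fluorescence, 10 s baseline plus 110 s post-stimulus.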
KCNQ1 inh: blocks the human KCNQ1 potassium channel; B-score at 10 µM; P51787; hit rate 1.3% among 310,000; AID 2642; CHO-K1 KCNQ1, FluxOR thallium flux fluorescence; stronger effect = higher value;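 active = compounds whose thallium flux B-score, printed positive for inhibition, exceeds three library SD while starting fluorescence stays within three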;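 also: channel opened by potassium depolarization with thallium stimulus after 20 min compound exposure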
hERG rescue: hERG (human) protection from proarrhythmic block; CHO-hERG, FluxOR thallium flux, dofetilide IC70 present; AID 1511; hit rate 0.51% among 310,000; activation (rescue from dofetilide block), less the hit threshold, % at 10 µM; Q12809;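 active = activation above the mean of controls blocked by dofetilide plus 5 SD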;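 also: thallium influx through hERG after potassium depolarization seen as dye fluorescence rise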
Kir21 block: blocks the mouse Kir2.1 inward-rectifier potassium channel | HEK293-Kir2.1, FluxOR thallium flux fluorescence; stronger effect = lower value | B-score at 10 µM | P35561 | hit rate 0.85% among 310,000;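 active = fluorescence ratio B-score at or below minus 3 SD of library scores, with starting-brightness B-score within 2 SD, cut at about -4.2 in these data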;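 also: channel flux triggered by added potassium and thallium sulfate stimulus; B-score of peak minus minimum fluorescence over baseline after thallium stimulus; more negative B-score means stronger Kir2.1 block with less thallium influx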
KCNK9 inh conf: confirmation of human KCNK9 potassium channel inhibitors; inhibition, % at 10 µM; shares compounds with KCNK9 block; hit rate 43% among 4,900; HEK293 KCNK9 cells, FluxOR thallium flux fluorescence;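 active = thallium signal inhibited by more than 5 SD of the compound-free buffer control wells, on both duplicate plates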;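 also: 0% = assay buffer control wells without compound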
Kir2-1 spec: selectivity of KCNK9 modulators against mouse Kir2.1 | shares compounds with KCNK9 block | Kir2.1 cells, FluxOR thallium flux fluorescence | inhibition, % at 10 µM | hit rate 4% among 4,900 | AID 492993;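 active = thallium signal drop more than 5 SD beyond the mean of the no-compound control wells, seen in both duplicate plates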;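 also: signal is fluorescence rise after thallium addition divided by baseline fluorescence; plate controls were assay buffer only for no effect and full block by chlorpromazine control for full effect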
KCNK9 uninduced: second check of KCNK9 modulator effects in non-induced HEK293 cells. shares compounds with KCNK9 block. FluxOR thallium flux. inhibition, % at 10 µM. hit rate 40% among 4,900. AID 492997;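 active = thallium signal drop beyond 5 SD of the untreated control mean, on both duplicate plates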;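 also: plate controls were buffer only IC0 wells for no effect and SID17386958 at its maximal inhibitory level for full effect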
Starred values were filed as active, the others as inactive; i = inactive; nt = not tested or not shown.

SMILES	KCNK9 block	KCNK3 inh	KCNQ1 pot	KCNQ1 inh	hERG rescue	Kir21 block	KCNK9 inh conf	Kir2-1 spec	KCNK9 uninduced
Cc1cc(C(=O)OC(C)C(=O)N2CCc3ccccc32)ccc1[N+](=O)[O-] (centres undefined)	i	i	i	i	-11	0.78	i	i	i
O=C(NNC(=S)Nc1cccc(C(F)(F)F)c1)c1ccc(Cl)cc1Cl	i	i	i	8*	-7	-0.61	i	i	i
CN=C(Nc1ccc(Br)cc1)SC1CC(=O)N(c2ccc(OC)cc2)C1=O (centres undefined)	i	i	i	i	-10	-1.1	nt	nt	nt
COC(=O)C1CCN(C(=O)COC(=O)CC(NC(N)=O)c2ccc(Cl)cc2)CC1 (centres undefined)	i	i	i	i	-10	0.28	nt	nt	nt
O=C(O)c1ccc(N/N=C/c2ccc(-c3ccc(Cl)cc3Cl)o2)cc1	i	i	i	i	-10	1.3	i	i	i
CC(NC(=O)CSCc1ccccc1Br)c1ccccc1 (centres undefined)	i	i	i	i	-21	-3	i	i	i
N#Cc1nc(Cc2cccc3ccccc23)oc1NCc1ccco1	-11*	i	i	i	-11	-3	40%*	i	38%*
O=S(=O)(c1ccc2ccccc2c1)N1CCN(c2ccc(O)cc2)CC1	nt	i	nt	nt	nt	nt	nt	nt	nt
COc1ccc(N2CCN(C(=O)CC34CC5CC(CC(C5)C3)C4)CC2)c([N+](=O)[O-])c1	-12*	i	i	i	-4	-0.06	66%*	i	i
Cc1cc(C(=O)COC(=O)c2ccc3c(c2)OCO3)c(C)n1Cc1cccs1	i	i	i	i	-5	0.91	i	i	i
O=C(NC(=S)N(Cc1ccccc1)c1ccccn1)C1CC1	i	i	i	i	-5	0.76	nt	nt	nt
CC(/C=C1\SC(=S)N(NS(=O)(=O)c2ccccc2)C1=O)=C\c1ccccc1	i	i	14*	i	10*	0.06	i	i	i
Cc1ccc(SCc2cc(=O)[nH]c(Nc3nc(C)c4ccccc4n3)n2)cc1	i	i	i	i	-6	-0.67	i	i	i
CCc1ccc(CN2CCCC(C(=O)Nc3ccccc3-c3ccc(OC)cc3)C2)o1 (centres undefined)	-8.7*	i	i	i	-12	-5.9*	i	i	28%*
COc1ccc(NC(=O)CN(C)C(=O)c2c(C)nn(Cc3ccc(C)cc3)c2Cl)cc1	nt	i	nt	nt	nt	nt	nt	nt	nt
COc1cc(C=CC(=O)OCC=Cc2ccc3c(c2)OCO3)cc(OC)c1OC	nt	i	nt	nt	nt	nt	nt	nt	nt
CCn1cc(C(=O)OCC(=O)NCc2ccccc2Cl)c(=O)c2ccc(C)nc21	i	i	i	i	-8	2	nt	nt	nt
O=C(c1cccc(C(F)(F)F)c1)C1CCCN(Cc2cccn2-c2ncccn2)C1 (centres undefined)	i	i	i	i	-24	-1.1	i	i	i
O=C(c1ccc2c(c1)OCO2)C1CCCN(Cc2c(F)ccc(F)c2F)C1 (centres undefined)	i	i	i	i	-6	-1.1	i	i	i
Cc1ccc(C)c(OCC(=O)OCC(=O)Nc2c(C)nn(-c3ccccc3)c2C)c1	i	i	i	i	-10	1.9	nt	nt	nt
CN1CCN(c2nc3ccccn3c(=O)c2/C=C(\C#N)S(=O)(=O)c2ccc(Cl)cc2)CC1	i	i	i	i	-12	-2.5	nt	nt	nt
COc1ccc(C(=O)N(Cc2ccccc2)c2cccc(C)c2)cc1	i	i	i	i	-11	-1.5	nt	nt	nt
CCOC(=O)c1cnc2c(cnn2C)c1NCCCn1ccnc1	i	i	i	i	-8	-2.1	nt	nt	nt
O=C(CCN1CCCCC1)c1ccc2c(c1)OCCO2	i	i	i	i	1	0.34	nt	nt	nt
CC[n+]1cccc(-c2nc3ccccc3s2)c1	i	i	i	i	-13	0	nt	nt	nt
SMILES	KCNK9 block	KCNK3 inh	KCNQ1 pot	KCNQ1 inh	hERG rescue	Kir21 block	KCNK9 inh conf	Kir2-1 spec	KCNK9 uninduced
CC(=O)NS(=O)(=O)c1ccc(N2C(=O)c3ccccc3C2=O)cc1	i	i	i	i	-8	-0.5	nt	nt	nt
CC(C)CCNC(=O)NC(=O)COC(=O)/C=C/c1cc(Br)ccc1F	i	i	i	i	-11	0.08	nt	nt	nt
O=C(COc1ccc(Br)cc1)Nc1ccncc1	i	i	i	i	-13	3	nt	nt	nt
Cc1ccc(-c2nc(N)sc2CC(=O)OCC(=O)N2C(C)CCCC2C)cc1 (centres undefined)	i	i	i	i	-7	1.2	i	i	i
O=C(Nc1nc2ccccc2[nH]1)c1ccccc1[N+](=O)[O-]	i	i	i	i	-6	-0.43	nt	nt	nt
CC1=NN(C(=O)COc2ccc(C)c(C)c2)C(O)(c2ccc(Cl)cc2)C1 (centres undefined)	-14*	i	i	i	-5	-0.4	50%*	i	35%*
Cc1ccc(SCC(=O)O/N=C(\N)c2ccc([N+](=O)[O-])cc2)cc1	i	i	i	i	-10	-0.87	i	i	i
CCN1CC(CN(C)Cc2nc(Cc3ccccc3)no2)CC1=O (centres undefined)	i	i	i	i	-11	-0.01	nt	nt	nt
CC1CCC/C(=N\NC(=O)c2ccncc2)C1 (centres undefined)	i	i	i	i	-10	0.77	nt	nt	nt
CCCCCN=C(N)N/N=C/c1c[nH]c2ccc(OC)cc12	-11*	i	i	7*	-31	-9.4	66%*	64%*	i
C=CCSc1nc2sc(C)c(C)c2c(=O)n1CC=C	i	i	i	i	-5	1.1	nt	nt	nt
COc1ccc(C(CC(=O)Nc2ccc(F)cc2)c2ccccc2)cc1 (centres undefined)	i	i	i	i	-8	-0.67	nt	nt	nt
O=C(Nc1ccc(OC(F)F)c(Cl)c1)C(c1ccccc1)c1ccccc1	-10*	i	i	i	-16	-0.75	25%*	i	41%*
CCn1c2c(c3cc(OCC(C)C)ccc31)CCCC2=O	i	i	i	i	-3	0.9	i	i	i
